Common to all, as to format: functional, cell-based
A short description of experiment [1]: Anticancer activity against human DU145 cells assessed as inhibition of cell growth after 72 hrs by MTT assay. To be noted: DU-145, 72 h. In a few lines: (§1)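 MTT assay at 3,000 cells/well. Cells treated with DMSO or seven concentrations from 0.5 to 50 µM for 24, 48 or 72 h. MTT added 3 h before the end point; formazan dissolved in DMSO and read at 570 and 630 nm. IC50 is the concentration giving 50% growth inhibition. Media: PANC-1, BxPC3 and 1205Lu in DMEM; DU145 and A549 in RPMI 1640; HT29, HCT116 and RKO in McCoy's 5A, all with 10% FBS and pen/strep, at 37 °C and 5% CO2.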

Experiment [2] in a line: Anticancer activity against human PANC1 cells assessed as inhibition of cell growth after 24 hrs by MTT assay. To be noted: PANC-1, 24 h. In a few lines: as §1
The nature of experiment [3]: Anticancer activity against human BxPC3 cells assessed as inhibition of cell growth after 72 hrs by MTT assay. To be noted: BXPC-3, 72 h. Put shortly: as §1
Experiment [4] can be described thus: Anticancer activity against human DU145 cells assessed as inhibition of cell growth after 24 hrs by MTT assay. To be noted: DU-145, 24 h. Put shortly: as §1
Experiment [5] is described as follows: Anticancer activity against human 1205 Lu cells assessed as inhibition of cell growth after 24 hrs by MTT assay. In a few lines: as §1
Experiment [6] is described as follows: Anticancer activity against human HCT116 cells assessed as inhibition of cell growth after 48 hrs by MTT assay. To be noted: HCT-116, 48 h. Put shortly: as §1
Experiment [7] relates to A549. The experiment can be described thus: Anticancer activity against human A549 cells assessed as inhibition of cell growth after 72 hrs by MTT assay. To be noted: A549, 72 h. In a few lines:
as §1

Experiment [8] can be described thus: Anticancer activity against human HCT116 cells assessed as inhibition of cell growth after 24 hrs by MTT assay. To be noted: HCT-116, 24 h. Put shortly:
as §1

Experiment [9] is described as follows: Anticancer activity against human BxPC3 cells assessed as inhibition of cell growth after 24 hrs by MTT assay. To be noted: BXPC-3, 24 h. In a few lines: as §1
Experiment [10] can be described thus: Anticancer activity against human PANC1 cells assessed as inhibition of cell growth after 48 hrs by MTT assay. To be noted: PANC-1, 48 h. Put shortly:
as §1

Experiment [11] deals with A549. The experiment can be described thus: Anticancer activity against human A549 cells assessed as inhibition of cell growth after 24 hrs by MTT assay. To be noted: A549, 24 h. In a few lines:
as §1

A short description of experiment [12]: Anticancer activity against human HCT116 cells assessed as inhibition of cell growth after 72 hrs by MTT assay. To be noted: HCT-116, 72 h. Put shortly:
as §1

Experiment [13] in a line: Anticancer activity against human 1205 Lu cells assessed as inhibition of cell growth after 72 hrs by MTT assay. In a few lines: as §1
In experiment [14] the test system is A549. The experiment can be described thus: Anticancer activity against human A549 cells assessed as inhibition of cell growth after 48 hrs by MTT assay. To be noted: A549, 48 h. In a few lines:
as §1

Experiment [15] is described as follows: Anticancer activity against human DU145 cells assessed as inhibition of cell growth after 48 hrs by MTT assay. To be noted: DU-145, 48 h. Put shortly: as §1
A short description of experiment [16]: Anticancer activity against human 1205 Lu cells assessed as inhibition of cell growth after 48 hrs by MTT assay. Put shortly:
as §1

Experiment [17] can be described thus: Anticancer activity against human BxPC3 cells assessed as inhibition of cell growth after 48 hrs by MTT assay. To be noted: BXPC-3, 48 h. In a few lines: as §1
A short description of experiment [18]: Anticancer activity against human PANC1 cells assessed as inhibition of cell growth after 72 hrs by MTT assay. To be noted: PANC-1, 72 h. Put shortly: as §1

Molecules are shown by their SMILES. A value given as a limit tells only on which side of the number the result lay.

The record followed here is ChEMBL document CHEMBL3779798, “Novel seleno- and thio-urea derivatives with potent in vitro activities against several cancer cell lines” (Eur J Med Chem, 2016).

On to `N=C(N)[Se]Cc1c2ccccc2nc2ccccc12`, for which the IC50 in [1] came out at 12.9 µM; in experiment [2], 12.1 µM; in experiment [3] it was 8.2 µM; in [4], 31.8 µM; in experiment [5] it was 13 µM; in experiment [6], 16.7 µM. In addition, the IC50 in experiment [7] was found to be 6.2 µM; in experiment [8], 31.8 µM; in [9] it was 20.4 µM; in experiment [10] it was 11.6 µM; in experiment [11], 34.4 µM; in [12] it was 14.4 µM. Moreover, the IC50 is 11.6 µM in [13]; 14.9 µM in experiment [14]; 14.9 µM in [15]; 16.7 µM in [16]; 10.5 µM in experiment [17]; 9.8 µM in experiment [18].

On to `COc1cc2oc(=O)cc(CSC(=N)N)c2cc1OC`, for which the IC50 in experiment [1], in experiment [2], in [3], in [4], in [5] and in experiment [6] was > 50 µM each time. For the same compound, the IC50 in experiment [7], in [8], in [9], in [10], in [11] and in experiment [12] was > 50 µM in each case. Further, the IC50 in [13] is 37.4 µM; in [14] it was > 50 µM; in [15], > 50 µM; in [16], > 50 µM; in [17] it was > 50 µM; in experiment [18] it was > 50 µM.

Regarding `N=C(N)[Se]Cc1ccc2c(c1)C(=O)c1ccccc1C2=O`, the IC50 in [1] is 8.2 µM; in [2] it was > 50 µM; in experiment [3] it was > 50 µM; in [4] it was 21.4 µM; in experiment [5], 17.4 µM; in [6] it was 12.6 µM. Besides, the IC50 in experiment [7] is 1.9 µM; in experiment [8] it was > 50 µM; in [9], > 50 µM; in experiment [10], > 50 µM; in experiment [11], 8.9 µM; in [12] it was 5.9 µM. The IC50 was 11.3 µM in experiment [13]; 2.2 µM in experiment [14]; 6.2 µM in experiment [15]; 14.5 µM in [16]; > 50 µM in [17]; 31.4 µM in experiment [18].

Regarding `N=C(N)SCc1ccc(-n2cccc2)cc1`, the IC50 was 31.7 µM in [1]; > 50 µM in experiment [2]; 24.6 µM in [3]; > 50 µM in [4]; > 50 µM in experiment [5]; > 50 µM in experiment [6]. The IC50 in [7] is > 50 µM; in experiment [8], > 50 µM; in experiment [9], > 50 µM; in [10], > 50 µM; in experiment [11], > 50 µM; in experiment [12], 31.5 µM. Besides, the IC50 was > 50 µM in [13]; > 50 µM in experiment [14]; > 50 µM in [15]; > 50 µM in experiment [16]; > 50 µM in experiment [17]; 40.6 µM in experiment [18].

Take `N=C(N)[Se]CN1C(=O)c2ccccc2C1=O`: the IC50 in experiment [1] turned out to be 6.9 µM; in [2], 23.5 µM; in [3], 18.8 µM; in experiment [4], 18.8 µM; in experiment [5] it was 19 µM; in [6] it was 17.9 µM. Further, the IC50 came out at 5.5 µM in experiment [7]; 29.2 µM in experiment [8]; 19.8 µM in [9]; 15.3 µM in [10]; 11.2 µM in [11]; 15.6 µM in experiment [12]. In addition, the IC50 in [13] worked out at 9.3 µM; in experiment [14], 7.8 µM; in experiment [15], 14 µM; in experiment [16], 13.2 µM; in experiment [17], 19.1 µM; in experiment [18], 12.6 µM.
